In ChEMBL document CHEMBL1150796, “A novel fluorescence intensity screening assay identifies new low-molecular-weight inhibitors of the gp41 coiled-coil domain of human immunodeficiency virus type 1” (Antimicrob Agents Chemother, 2007) one finds Ki and IC50 data, which are given here for five molecules.

Assay [1] in a line: Inhibition of HIV1 gp41 by metallopeptide-based fluorescence assay. Also on record: species or system Human immunodeficiency virus 1. Summed up: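 HR1 coiled-coil metallopeptide receptor [Fe(II)(env2.0)3]2+ (7.2 μM final) was mixed with LY-labelled HR2 probe C18-Aib-LY (1 μM) and 20 μM inhibitor in 25 mM Tris, 25 mM sodium acetate pH 7.0, 0.01% Tween 20, 4% DMSO. Inhibitor displacement relieved quenching; fluorescence was read at ex 425/em 540 nm. Signal was taken as primary/control scan ratio and Ki derived from binding equations.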

Assay [2] can be described thus: Inhibition of HIV1 gp41 by metallopeptide-based fluorescence assay using dose response study. The arrangement: species or system Human immunodeficiency virus 1. Summed up:
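Competitive dose-response with 7.2 μM Fe(II) HR1 metallopeptide receptor and 1 μM C18-Aib-LY probe across varying inhibitor concentrations. Buffer was pH 7.0 Tris/acetate with 0.01% Tween 20 and 4% DMSO; read at ex 425/em 540 nm, relative to free-probe maximum. Curves were fit to equations 5 and 8 for Ki; three independent experiments, mean ± SD.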

For assay [3], the system named is Human immunodeficiency virus 1. As to the kind of experiment: Antiviral activity against HIV1 assessed as inhibition of fusion of gp160 expressing human HeLa cells and CCR5-expressing Tat-long terminal repeat luciferase reporter cells. It counts as functional, organism-based. To be noted: Human immunodeficiency virus 1, HeLa. Summed up:
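Cell-cell fusion run by a collaborating lab: HeLa effector cells with inducible gp160 expression were mixed with CCR5-expressing Tat-LTR-luciferase reporter cells, and syncytium formation was scored. DMSO in cell culture was capped at 1%.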

For assay [4], the system named is Human immunodeficiency virus 1. As to the kind of experiment: Antiviral activity against HIV1 assessed as syncytium inhibition by cell-cell fusion assay. It counts as functional, organism-based. Summed up: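 HIV-1 fusion run as a cell-cell assay: HeLa effector cells with inducible gp160 expression were paired with CCR5-expressing reporter cells carrying Tat-responsive LTR-luciferase, with luciferase as the read-out. DMSO in culture was capped at 1%.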

Assay [5] has as its system Human immunodeficiency virus 1. Description: Antiviral activity against HIV1 assessed as six-helix bundle formation assay. It counts as functional.

Square brackets hold non-standard residues; d marks the D form. Peptide text beside a SMILES is read from it. Aib = CC(C)(N)C(=O)O

In the case of `O=C(O)c1ccc(NC(=O)c2cccc(Cc3cccc4cccnc34)c2)c(Cc2cccc(F)c2)c1`, the results for the Ki in assay [1] and in assay [2] were 1150 nM and 1510 nM, respectively. In addition, the IC50 in assay [3] was 8000 nM.

As to `O=C(O)c1ccc(NC(=O)c2cccc(Cc3ccc(F)cc3)c2)c(Cc2cccc([N+](=O)[O-])c2)c1`, the Ki in assay [1] came to 1200 nM; in assay [2] it was 1340 nM. For the same molecule, the 50% inhibitory concentration (IC50) in assay [3] stood at 8000 nM.

Take `CC[C@H](C)[C@H](NC(=O)[C@H](CC(C)C)NC(=O)[C@H](CO)NC(=O)[C@@H](NC(=O)[C@H](Cc1ccc(O)cc1)NC(=O)[C@H](CC(N)=O)NC(=O)C(C)(C)NC(=O)[C@@H](NC(=O)[C@H](CCC(=O)O)NC(=O)[C@H](CCCNC(=N)N)NC(=O)[C@H](CC(=O)O)NC(=O)[C@H](Cc1c[nH]c2ccccc12)NC(=O)[C@H](CCC(=O)O)NC(=O)C(C)(C)NC(=O)[C@H](Cc1c[nH]c2ccccc12)NC(=O)[C@@H](NC(=O)[C@H](CCSC)NC(C)=O)[C@@H](C)O)[C@@H](C)CC)[C@@H](C)O)C(=O)N[C@@H](CS)C(N)=O` (Ac-MTW[Aib]EWDREI[Aib]NYTSLIC-NH2): the inhibition constant Ki worked out at 600 nM in assay [1] and 800 nM in assay [2].

For the molecule `O=C(O[C@@H]1Cc2c(O)cc(O)cc2O[C@H]1c1cc(O)c(O)c(O)c1)c1cc(O)c(O)c(O)c1` (single isomer, unassigned) [GALLOCATECHIN GALLATE], in assay [4], the half-inhibitory concentration (IC50) worked out at 4320 nM.

For `O=C(O[C@@H]1Cc2c(O)cc(O)cc2O[C@@H]1c1cc(O)c(O)c(O)c1)c1cc(O)c(O)c(O)c1` [EPIGALOCATECHIN GALLATE], the IC50 in assay [5] was found to be 19900 nM.
